Screening results deposited in PubChem BioAssay by Johns Hopkins Ion Channel Center.
Hits are enriched below; roughly 3.7% of the tested compounds scored in any of these assays.
KCNQ1 act = potentiates or activates the human KCNQ1 potassium channel; actives 0.35% (n = 310,000); B-score at 10 µM; AID 2648; P51787; CHO-K1 KCNQ1, thallium flux FluxOR fluorescence; hits give high values;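 active means fluorescence ratio B-score, a plate-corrected score, at least three library SD, with initial intensity B-score within 5 SD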
Target sequence (P51787 whole entry, looked up): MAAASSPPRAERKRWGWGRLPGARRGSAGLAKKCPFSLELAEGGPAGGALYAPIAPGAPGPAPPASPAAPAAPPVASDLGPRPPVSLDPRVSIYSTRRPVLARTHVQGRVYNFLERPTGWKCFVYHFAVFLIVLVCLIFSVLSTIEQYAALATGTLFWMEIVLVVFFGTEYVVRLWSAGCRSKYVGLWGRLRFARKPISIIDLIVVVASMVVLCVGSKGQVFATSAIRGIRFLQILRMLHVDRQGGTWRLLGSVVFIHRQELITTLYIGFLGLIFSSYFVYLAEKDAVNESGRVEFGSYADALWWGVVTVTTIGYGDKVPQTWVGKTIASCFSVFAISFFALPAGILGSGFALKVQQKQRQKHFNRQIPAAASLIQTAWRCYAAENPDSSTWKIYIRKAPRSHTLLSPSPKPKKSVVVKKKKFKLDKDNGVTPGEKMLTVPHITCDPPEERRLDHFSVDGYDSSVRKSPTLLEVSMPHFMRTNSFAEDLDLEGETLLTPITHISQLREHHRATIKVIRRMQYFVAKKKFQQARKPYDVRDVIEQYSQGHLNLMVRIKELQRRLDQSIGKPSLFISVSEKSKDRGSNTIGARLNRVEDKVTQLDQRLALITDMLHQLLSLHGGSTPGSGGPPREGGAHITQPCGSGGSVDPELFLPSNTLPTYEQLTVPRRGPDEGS
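Assay system: CHO-K1 cells stably expressing KCNQ1; Medium: assay buffer with matched DMSO; Also added: K+/Tl+ depolarizing stimulus; Dosing: single dose; Timing: dye 90 min, compound 20 min, room temperature; Measured by: kinetic FluxOR thallium fluorescence, 10-s 1-Hz baseline, 110-s post-stimulus read; Read-out: peak-minus-minimum fluorescence over initial fluorescence, negative-control normalized, B-scored.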
KCNQ1 inh = blocks the human KCNQ1 potassium channel | CHO-K1 KCNQ1, FluxOR thallium flux fluorescence; hits give high values | B-score at 10 µM | P51787 | AID 2642 | actives 1.3% (n = 310,000);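 active means compounds whose thallium flux B-score, printed positive for inhibition, exceeds three library SD while starting fluorescence stays within three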;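 further: channel opened by potassium depolarization with thallium stimulus after 20 min compound exposure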
KCNK3 inh = human KCNK3 channel inhibition, primary screen; B-score at 10 µM; O14649; actives 0.84% (n = 340,000); CHO-KCNK3 thallium flux, FluxOR fluorescence; hits give low values;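 active means B-score under library mean minus 4 SD, starting fluorescence ratio at most library mean plus 5 SD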;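 further: more negative B-score means stronger inhibition of thallium flux through KCNK3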
hERG rescue = compounds protecting human hERG from proarrhythmic drug block. Q12809. CHO-hERG, FluxOR thallium flux, dofetilide IC70 present. activation (rescue from dofetilide block), less the hit threshold, % at 10 µM. actives 0.51% (n = 310,000). AID 1511;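 active means activation above the mean of controls blocked by dofetilide plus 5 SD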;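 further: thallium influx through hERG after potassium depolarization seen as dye fluorescence rise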
Kir21 inh = blocks the mouse Kir2.1 inward-rectifier potassium channel | P35561 | HEK293-Kir2.1, FluxOR thallium flux fluorescence; hits give low values | B-score at 10 µM | actives 0.85% (n = 310,000);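 active means fluorescence ratio B-score at or below minus 3 SD of library scores, with starting-brightness B-score within 2 SD, cut at about -4.2 in these data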;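 further: channel flux triggered by added potassium and thallium sulfate stimulus; B-score of peak minus minimum fluorescence over baseline after thallium stimulus; more negative B-score means stronger Kir2.1 block with less thallium influx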
KCNK9 inh = human KCNK9 channel inhibition; actives 1.2% (n = 310,000); HEK293 KCNK9, FluxOR thallium flux fluorescence; hits give low values; B-score at 10 µM; Q9NPC2;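 active means ratio B-score over 3 SD below the library mean, with starting fluorescence within 5 SD of its mean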;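 further: negative B-score means less thallium flux so channel inhibition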
The depositor's hits bear a star; i = inactive; nt = no result shown.

SMILES	KCNQ1 act	KCNQ1 inh	KCNK3 inh	hERG rescue	Kir21 inh	KCNK9 inh
O=C(N/N=C/c1cc(Cl)cc([N+](=O)[O-])c1O)c1cccc(S(=O)(=O)N2CCOCC2)c1	nt	nt	i	nt	nt	nt
COc1ccc(NC(=S)N2CCN(C(=O)c3ccco3)CC2)cc1OC	i	i	i	-9.9	1.84	i
COc1ccc2sc(-c3ccc(N(C)C)cc3)c(C#Cc3cncn3C)c2c1	nt	nt	i	nt	nt	nt
O=C(N[C@H](Cc1ccc(Cl)cc1)C(=O)O)OCC1c2ccccc2-c2ccccc21	i	i	i	-12.6	0.39	i
Cc1nc(N2CCC(C)CC2)c2c(C)c(C(=O)Nc3ccccc3C(F)(F)F)sc2n1	i	i	i	-13.7	-1.62	-7.41*
O=C(O)c1cc(NS(=O)(=O)c2cccc3ccccc23)ccc1O	i	i	i	-2.3	1.44	i
CC(C)(C)NC(=O)C(=O)NNC(=O)c1cccc(Br)c1	18*	i	i	23.4*	1.92	i
CC(=O)c1ccc(-c2nnc(CCC(=O)N(C)Cc3c(C)nc4ccccn34)o2)s1	i	i	i	8.1*	-0.02	i
COc1ccc(NC(=O)CCOc2ccccc2C)cc1S(=O)(=O)N1CCCCC1	i	i	i	-12.1	-0.31	i
CC(=O)Oc1c(-c2ccc(Br)o2)oc2ccccc2c1=O	113*	i	i	40.0*	-0.31	i
N#Cc1ccc(-c2nnnn2-c2ccc3c(c2)OCO3)cc1	i	i	i	4.8*	-0.73	i
COc1ccc(CC(=O)Oc2ccc(C)cc2Br)cc1OC	i	i	i	-6.3	0.05	i
Cc1nn(C(C)C(=O)NCC2CCCO2)c(C)c1[N+](=O)[O-] (stereo unspecified)	i	i	i	-8.3	-0.9	i
Cc1ccc(C)c2sc(NC(=O)c3nc4ccccc4s3)nc12	25*	i	i	8.9*	0.39	i
Cc1cc(NC(=O)CSCC(=O)Nc2ccccc2Oc2ccccc2)no1	i	i	i	-8.6	-4.84*	i
CCC(C)C(NC(=O)c1ccccc1NC(=O)c1ccc(OC)cc1)C(=O)NCc1ccco1 (stereo unspecified)	i	7*	i	-13.4	0.07	i
O=S(=O)(Nc1ccc2c(c1)OCO2)c1cccc(Br)c1	nt	nt	i	nt	nt	nt
O=[N+]([O-])c1ccc(NC(=S)NCCc2ccc(F)cc2)cc1	i	6*	i	-49.4	-5.25*	i
CN(C(=O)COC(=O)C1CCN(S(=O)(=O)c2cccs2)CC1)c1ccccc1	i	i	i	-18.4	-4.21	i
O=C(NC(=S)Nc1ccccc1N1CCCC1)c1ccccc1Br	16*	i	i	13.6*	0.52	i
CC(C)(C)c1ccc(CN(Cc2ccccc2)C(c2ccccn2)c2nnnn2C(C)(C)C)cc1 (stereo unspecified)	i	i	i	-7.6	-0.78	-7.4*
COC(=O)c1cc(CSC(=N)N)ccc1OCCC(C)C	i	i	i	-9.5	-9.47*	i
CC(C)c1cc(=O)oc2c3c4c(cc12)CCCN4CCC3	i	i	i	-12.8	-0.93	i
CC(C)c1nc2sc3ccccc3c(=O)c2c(=O)n1Cc1ccccc1	i	6*	i	-3.2	-0.72	i
Cc1ccc([N+](=O)[O-])cc1NC(=O)c1ccc(C(C)(C)C)cc1	i	9*	i	-8.7	0.66	i
SMILES	KCNQ1 act	KCNQ1 inh	KCNK3 inh	hERG rescue	Kir21 inh	KCNK9 inh
CC(=C/c1ccccc1)/C=N/NC(=O)c1nnn(-c2nonc2N)c1CN1CCC(C)CC1	i	i	i	-10.5	-1.76	i
COc1ccc(NC(=O)CNS(=O)(=O)c2ccc(Cl)cc2)cc1	i	i	i	-1.9	0.71	i
COc1ccc(OCC2CCCN(Cc3nc(CC4CC4)no3)C2)cc1 (stereo unspecified)	i	i	i	-4.4	0.15	i
Cc1cccc2cc3c(N)c(C(=O)Nc4ccc(N5CCOCC5)cc4)sc3nc12	i	i	-11.3*	-0.8	-2.9	i
Cc1cc(N2CCN(c3cccc(C)c3C)CC2)nc(-c2ccccc2)n1	i	i	i	-6.7	-0.37	-6.57*
O=C(Cn1cnc2c(NCc3ccccc3)ncnc21)NCCCN1CCCC1=O	nt	nt	i	nt	nt	nt
CC[n+]1ccccc1/C=C/c1ccc(N(C)C)cc1	i	8*	i	-32.7	-0.1	i
Cn1c(=O)c2c(nc(N/N=C/c3ccc(OC(=O)c4ccco4)cc3)n2Cc2ccccc2Cl)n(C)c1=O	i	7*	i	-6.0	-0.53	i
Fc1ccc(C(CCNCc2cccs2)c2ccco2)cc1 (stereo unspecified)	i	i	i	-3.0	-4.48*	i
CCN(CC)S(=O)(=O)c1cccc(C(=O)/C=C2/N(C)c3ccccc3C2(C)C)c1	i	i	i	-15.0	-0.02	-7.71*
O=C(NC(=S)Nc1ccc(N2CCCCC2)cc1)c1ccco1	9*	i	i	5.6*	0.85	i
O=C1c2cc([N+](=O)[O-])ccc2-c2cc(Br)c(N=C(NO)C(F)(F)F)cc21	nt	nt	-9.47*	nt	nt	nt
CC(C)(C)c1nc(SCC(=O)NCc2cccs2)c2ccccc2n1	i	i	i	-20.0	-1.98	i
OCCN1CCN(CC#CCC(c2ccccc2)c2ccccc2)CC1	i	i	i	-3.7	-5.67*	i
CC(=O)c1ccc(S(=O)(=O)Nc2ccc(C(=O)N(C)CC(=O)Nc3cccc(C)c3C)cc2)cc1	nt	nt	i	nt	nt	nt
COc1cccc(CNC23CC4CC(CC(C4)C2)C3)c1OCc1ccccc1	i	6*	i	-10.6	-3.75	i
COC(=O)Oc1ccc(/C=C/C(=O)OC(C)C)cc1OC(=O)OC	i	i	i	6.6*	-1.45	i
O=C(O)CCc1ccc(-c2ccccc2)n1-c1cccc(C(=O)O)c1	i	i	i	-2.8	-0.34	i
COc1ccc(NC(=O)c2cccc(NC(=O)c3ccccc3)c2)c(OC)c1	i	i	i	0.0	-0.74	i
COc1ccc(OC)c(NC(=O)c2cccnc2Sc2cc(C)ccc2C)c1	i	i	i	-5.9	-1.9	-7.59*
CCCNC(=O)c1onc(CS(=O)(=O)c2cc(C)cc(C)c2)c1C(=O)NCCC	nt	nt	i	nt	nt	nt
